The values below come from ChEMBL document CHEMBL4190262, “Tuning of β-glucosidase and α-galactosidase inhibition by generation and in situ screening of a library of pyrrolidine-triazole hybrid molecules” (Eur J Med Chem, 2017).

SMILES strings stand for the structures. The source made the active and inactive calls. The calls are words filed in the database; no cut-off is given here.

Test [1] concerns the target Alpha-galactosidase (Coffea arabica) (UniProt Q42656). The test is described as follows: Inhibition of coffee beans alpha-galactosidase at 1 mM using p-nitrophenyl glycopyranoside preincubated for 5 mins followed by substrate addition measured after 20 mins by visible absorption spectroscopic method relative to control. The procedure, abridged:
(§1)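 Test compound at 1 mM in well. Mix: 0.01–0.5 units/mL enzyme plus 10 mM p-nitrophenyl glycopyranoside (aqueous solution), buffered to the enzyme's optimal pH. Enzyme and inhibitor preincubated 5 min at rt. Substrate then added and incubated 20 min at 37 °C. Stopped with sodium borate (pH 9.8). p-Nitrophenolate read at 405 nm. Duplicates averaged.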

The test system of the next test is Cornu aspersum. The experiment in a line: Inhibition of snail beta-mannosidase at 1 mM using p-nitrophenyl glycopyranoside preincubated for 5 mins followed by substrate addition measured after 20 mins by visible absorption spectroscopic method relative to control. The procedure, abridged: as §1
A further test has as its system Canavalia ensiformis. The experiment in a line: Inhibition of jack bean beta-N-acetylglucosaminidase at 1 mM using p-nitrophenyl glycopyranoside preincubated for 5 mins followed by substrate addition measured after 20 mins by visible absorption spectroscopic method relative to control. The procedure, abridged: as §1
In another test the test system is Oryza sativa. The test is described as follows: Inhibition of rice alpha-glucosidase at 1 mM using p-nitrophenyl glycopyranoside preincubated for 5 mins followed by substrate addition measured after 20 mins by visible absorption spectroscopic method relative to control. Summed up: as §1
The next test has as its target Alpha-galactosidase (Coffea arabica, UniProt Q42656). The test is described as follows: Inhibition of coffee beans alpha-galactosidase using p-nitrophenyl glycopyranoside preincubated for 5 mins followed by substrate addition measured after 20 mins by visible absorption spectroscopic method. The procedure, abridged:
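IC50 determined only for compounds giving ≥80% inhibition at 1 mM, read from plots of % inhibition versus inhibitor concentration. p-Nitrophenyl glycopyranoside substrate (10 mM solution) at the enzyme's optimal pH, with 0.01–0.5 units/mL enzyme. 5 min rt preincubation with enzyme, then 20 min at 37 °C. Borate stop (pH 9.8), absorbance at 405 nm. Duplicates averaged.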

Another test deals with Aspergillus niger. The test is described as follows: Inhibition of Aspergillus niger amyloglucosidase at 1 mM using p-nitrophenyl glycopyranoside preincubated for 5 mins followed by substrate addition measured after 20 mins by visible absorption spectroscopic method relative to control. Summed up: as §1
Test [2] deals with Alpha-galactosidase (Coffea arabica) (UniProt Q42656). The experiment in a line: Inhibition of coffee beans alpha-galactosidase at 50 uM using p-nitrophenyl glycopyranoside preincubated for 5 mins followed by substrate addition measured after 20 mins by visible absorption spectroscopic method relative to control. Summed up: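 Crude triazoles from in situ CuAAC (ascorbate/CuSO4, 24 h rt, water-diluted) were screened at 50 μM per well, assuming full conversion. Enzyme was coffee bean α-galactosidase at pH 6, 37 °C, with p-nitrophenyl glycoside substrate and 405 nm read-out. Blanks of CuSO4, ascorbate and each alkyne were run.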

The test system of a further test is Saccharomyces cerevisiae. The test is described as follows: Inhibition of yeast alpha glucosidase at 1 mM using p-nitrophenyl glycopyranoside preincubated for 5 mins followed by substrate addition measured after 20 mins by visible absorption spectroscopic method relative to control. Summed up:
as §1

The target of test [3] is T1, Beta-galactosidase (Aspergillus oryzae) (UniProt B7VU80).
T1 sequence (whole entry): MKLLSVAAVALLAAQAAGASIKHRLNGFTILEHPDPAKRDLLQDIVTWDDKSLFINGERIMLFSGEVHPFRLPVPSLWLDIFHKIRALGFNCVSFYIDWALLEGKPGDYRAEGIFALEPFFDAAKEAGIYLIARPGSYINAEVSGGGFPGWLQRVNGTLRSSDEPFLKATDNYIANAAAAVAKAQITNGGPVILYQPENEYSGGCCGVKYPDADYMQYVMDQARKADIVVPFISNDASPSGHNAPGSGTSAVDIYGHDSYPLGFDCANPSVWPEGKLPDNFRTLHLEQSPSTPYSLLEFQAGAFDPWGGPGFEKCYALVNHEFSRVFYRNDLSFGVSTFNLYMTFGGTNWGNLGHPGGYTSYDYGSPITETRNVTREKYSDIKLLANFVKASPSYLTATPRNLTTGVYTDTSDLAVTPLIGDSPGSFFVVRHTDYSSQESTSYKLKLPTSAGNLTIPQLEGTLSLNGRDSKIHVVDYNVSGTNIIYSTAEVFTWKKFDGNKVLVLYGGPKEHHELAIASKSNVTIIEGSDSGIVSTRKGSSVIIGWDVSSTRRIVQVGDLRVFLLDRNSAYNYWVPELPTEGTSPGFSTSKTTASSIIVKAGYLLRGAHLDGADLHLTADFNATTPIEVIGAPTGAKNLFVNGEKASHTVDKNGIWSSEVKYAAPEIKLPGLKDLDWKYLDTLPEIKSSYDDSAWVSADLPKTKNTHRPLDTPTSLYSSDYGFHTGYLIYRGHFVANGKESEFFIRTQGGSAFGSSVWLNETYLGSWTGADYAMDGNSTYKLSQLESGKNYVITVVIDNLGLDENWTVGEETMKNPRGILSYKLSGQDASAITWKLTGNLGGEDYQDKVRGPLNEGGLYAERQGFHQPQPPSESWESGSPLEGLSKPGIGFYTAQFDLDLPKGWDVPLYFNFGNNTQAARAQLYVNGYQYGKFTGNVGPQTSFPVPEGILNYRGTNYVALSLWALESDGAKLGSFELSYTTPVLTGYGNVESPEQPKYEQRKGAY
The test is described as follows: Inhibition of Aspergillus oryzae beta-galactosidase at 1 mM using p-nitrophenyl glycopyranoside preincubated for 5 mins followed by substrate addition measured after 20 mins by visible absorption spectroscopic method relative to control. The procedure, abridged: as §1

The next test is filed under the species Bos taurus. The experiment in a line: Inhibition of bovine kidney alpha-L-fucosidase at 1 mM using p-nitrophenyl glycopyranoside preincubated for 5 mins followed by substrate addition measured after 20 mins by visible absorption spectroscopic method relative to control. Summed up: as §1
Test [4] deals with T2, Alpha-mannosidase (Canavalia ensiformis) (UniProt C0HJB3).
T2 sequence (whole entry): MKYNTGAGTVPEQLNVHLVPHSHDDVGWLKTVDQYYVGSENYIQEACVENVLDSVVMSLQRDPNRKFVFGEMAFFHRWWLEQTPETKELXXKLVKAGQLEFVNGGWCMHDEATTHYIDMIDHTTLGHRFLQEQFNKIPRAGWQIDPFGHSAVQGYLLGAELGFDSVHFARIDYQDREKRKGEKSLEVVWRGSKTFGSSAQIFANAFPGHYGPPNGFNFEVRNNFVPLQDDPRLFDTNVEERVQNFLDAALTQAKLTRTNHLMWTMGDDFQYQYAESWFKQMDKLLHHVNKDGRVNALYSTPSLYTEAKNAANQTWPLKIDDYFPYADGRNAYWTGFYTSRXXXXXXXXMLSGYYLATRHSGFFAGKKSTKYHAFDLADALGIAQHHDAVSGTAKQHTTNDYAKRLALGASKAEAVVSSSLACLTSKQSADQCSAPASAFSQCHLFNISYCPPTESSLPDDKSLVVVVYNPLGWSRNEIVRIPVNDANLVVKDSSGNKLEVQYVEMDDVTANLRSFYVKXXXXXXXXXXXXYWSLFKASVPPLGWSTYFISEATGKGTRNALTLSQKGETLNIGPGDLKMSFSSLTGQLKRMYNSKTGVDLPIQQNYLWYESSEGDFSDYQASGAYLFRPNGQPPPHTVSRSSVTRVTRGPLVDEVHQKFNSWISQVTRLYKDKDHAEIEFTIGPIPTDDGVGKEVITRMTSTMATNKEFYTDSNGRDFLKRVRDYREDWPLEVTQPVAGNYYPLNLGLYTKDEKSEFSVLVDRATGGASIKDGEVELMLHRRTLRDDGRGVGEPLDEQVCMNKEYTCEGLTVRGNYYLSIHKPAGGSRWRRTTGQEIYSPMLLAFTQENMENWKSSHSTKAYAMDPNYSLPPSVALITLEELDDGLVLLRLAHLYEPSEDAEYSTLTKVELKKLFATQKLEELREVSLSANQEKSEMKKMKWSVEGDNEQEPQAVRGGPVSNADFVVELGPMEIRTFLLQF
The test is described as follows: Inhibition of jack bean alpha-mannosidase at 1 mM using p-nitrophenyl glycopyranoside preincubated for 5 mins followed by substrate addition measured after 20 mins by visible absorption spectroscopic method relative to control. Summed up: as §1

For test [5], the system named is Prunus dulcis. The experiment in a line: Inhibition of almond beta-glucosidase at 1 mM using p-nitrophenyl glycopyranoside preincubated for 5 mins followed by substrate addition measured after 20 mins by visible absorption spectroscopic method relative to control. Summed up: as §1
For test [6], the target named is Beta-galactosidase (Escherichia coli) (UniProt Q8VNN2). The test is described as follows: Inhibition of Escherichia coli beta-galactosidase at 1 mM using p-nitrophenyl glycopyranoside preincubated for 5 mins followed by substrate addition measured after 20 mins by visible absorption spectroscopic method relative to control. The procedure, abridged:
as §1

Test [7] relates to Prunus dulcis. The experiment in a line: Inhibition of almond beta-glucosidase at 10 uM using p-nitrophenyl glycopyranoside preincubated for 5 mins followed by substrate addition measured after 20 mins by visible absorption spectroscopic method relative to control. The procedure, abridged: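 Crude click-reaction products screened in situ. Azide (final 15 mM) was reacted with each alkyne using sodium ascorbate/CuSO4 in tBuOH–H2O for 24 h at rt, then diluted with water. Tested at 10 μM per well, assuming quantitative conversion, against almond β-glucosidase at pH 5, 37 °C. p-Nitrophenyl glycoside read-out at 405 nm.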

Sequence of Alpha-galactosidase (Coffea arabica) (Q42656 16-378 limits assumed): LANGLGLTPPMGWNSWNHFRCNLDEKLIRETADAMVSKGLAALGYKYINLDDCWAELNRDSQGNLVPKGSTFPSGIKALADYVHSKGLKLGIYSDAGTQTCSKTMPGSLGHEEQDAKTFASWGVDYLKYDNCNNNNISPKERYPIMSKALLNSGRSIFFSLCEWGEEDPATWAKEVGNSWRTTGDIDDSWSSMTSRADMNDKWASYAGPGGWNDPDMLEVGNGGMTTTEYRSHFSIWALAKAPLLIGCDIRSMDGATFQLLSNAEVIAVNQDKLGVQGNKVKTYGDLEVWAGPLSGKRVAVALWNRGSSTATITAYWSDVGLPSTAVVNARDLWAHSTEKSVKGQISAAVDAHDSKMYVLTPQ
Sequence of Beta-galactosidase (Escherichia coli) (Q8VNN2 whole entry, looked up): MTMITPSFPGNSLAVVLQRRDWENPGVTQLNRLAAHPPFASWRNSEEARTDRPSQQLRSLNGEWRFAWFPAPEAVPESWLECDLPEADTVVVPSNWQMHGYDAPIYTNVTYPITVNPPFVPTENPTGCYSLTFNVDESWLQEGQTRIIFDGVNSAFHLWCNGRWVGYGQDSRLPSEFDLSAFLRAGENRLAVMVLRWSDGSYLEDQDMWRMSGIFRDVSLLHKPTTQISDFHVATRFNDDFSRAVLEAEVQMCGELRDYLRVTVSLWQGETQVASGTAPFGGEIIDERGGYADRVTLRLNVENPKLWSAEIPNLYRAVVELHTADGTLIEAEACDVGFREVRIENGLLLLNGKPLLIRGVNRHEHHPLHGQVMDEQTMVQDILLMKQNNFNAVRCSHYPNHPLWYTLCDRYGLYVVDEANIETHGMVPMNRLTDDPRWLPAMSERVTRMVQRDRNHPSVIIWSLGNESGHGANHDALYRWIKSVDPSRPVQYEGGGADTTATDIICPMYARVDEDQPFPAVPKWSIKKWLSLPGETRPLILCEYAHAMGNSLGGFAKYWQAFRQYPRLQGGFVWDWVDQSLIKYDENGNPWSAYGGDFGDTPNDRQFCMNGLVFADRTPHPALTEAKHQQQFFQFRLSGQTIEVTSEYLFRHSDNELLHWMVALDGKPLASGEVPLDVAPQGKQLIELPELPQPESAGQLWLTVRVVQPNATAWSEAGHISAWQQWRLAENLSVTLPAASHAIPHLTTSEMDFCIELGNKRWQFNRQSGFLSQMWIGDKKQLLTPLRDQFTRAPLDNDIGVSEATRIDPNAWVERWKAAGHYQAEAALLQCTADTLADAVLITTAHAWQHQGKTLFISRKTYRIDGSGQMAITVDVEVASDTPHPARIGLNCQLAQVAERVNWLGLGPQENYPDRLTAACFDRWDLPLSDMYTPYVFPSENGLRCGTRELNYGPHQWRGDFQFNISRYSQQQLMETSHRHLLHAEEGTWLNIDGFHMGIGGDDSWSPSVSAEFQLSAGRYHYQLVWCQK
Sequence of Alpha-galactosidase (Q42656 whole entry): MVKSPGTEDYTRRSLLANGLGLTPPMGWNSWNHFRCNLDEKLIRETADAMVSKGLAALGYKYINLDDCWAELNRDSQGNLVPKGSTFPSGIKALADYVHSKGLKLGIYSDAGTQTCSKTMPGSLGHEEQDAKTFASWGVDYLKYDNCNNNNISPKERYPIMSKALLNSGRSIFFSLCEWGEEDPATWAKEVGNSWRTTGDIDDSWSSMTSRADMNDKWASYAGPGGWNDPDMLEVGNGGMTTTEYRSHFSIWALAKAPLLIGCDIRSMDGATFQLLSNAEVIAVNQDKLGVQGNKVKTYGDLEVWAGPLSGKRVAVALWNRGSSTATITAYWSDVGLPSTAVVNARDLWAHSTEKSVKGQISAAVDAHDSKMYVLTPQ

For `[N-]=[N+]=NC[C@H]1NC[C@@H](O)[C@H]1O`, the inhibition in [1] was 88%; in test [2] it was 38%; in test [3], 50%; in test [4], 43%; with Prunus dulcis [5] it was 89%. The inhibition result in the test with Cornu aspersum, with Canavalia ensiformis, with Oryza sativa, in the test on Aspergillus niger, in the test on Saccharomyces cerevisiae and in the test filed under Bos taurus was “inactive” each time. In addition, the inhibition result in [6] is “inactive”. This compound also gave an IC50 at Alpha-galactosidase of 127 µM.
`[N-]=[N+]=NC[C@@H]1NC[C@@H](O)[C@H]1O`: the inhibition came to 44% in test [1], 33% in the test listed under Bos taurus and 71% in test [4]. The inhibition result (in the test with Cornu aspersum; in the test with Canavalia ensiformis; in the test with Oryza sativa; with Aspergillus niger; in the test with Saccharomyces cerevisiae; in test [3]) was “inactive” in each case. Moreover, the inhibition entry (in the test on Prunus dulcis [5]; with Prunus dulcis [7]; in test [6]) was “inactive” each time.
